# According to publication PMC9401513 (Clinical Cancer Research, 2021):
# Entries after “also recorded” stand apart in the source; their conditions may differ.
# B1: cofetuzumab pelidotin (conjugate, chains of the INN, looked up)
# VH: QVQLVQSGPEVKKPGASVKVSCKASGYTFTDYAVHWVRQAPGKRLEWIGVISTYNDYTYNNQDFKGRVTMTRDTSASTAYMELSRLRSEDTAVYYCARGNSYFYALDYWGQGTSVTVSS
# VL: EIVLTQSPATLSLSPGERATLSCRASESVDSYGKSFMHWYQQKPGQAPRLLIYRASNLESGIPARFSGSGSGTDFTLTISSLEPEDFAVYYCQQSNEDPWTFGGGTKLEIK
# modifications: auristatin-0101 payload, vc linker
# How the values were obtained:
# [1] = system: patients with advanced solid tumors; assay: Dose-limiting toxicity, MTD and RP2D determination; assay type: in vivo, human
# Procedure, shortened: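 Dose escalation followed the modified toxicity probability interval method. Target DLT rate was 25%, with an acceptable interval of 20–30%, a beta(0.75, 0.65) prior and a 0.975 exclusion threshold. DLTs were treatment-related events in cycle 1, monitored over 28 days: grade 4 neutropenia >7 days, grade ≥3 nonhematologic nonhepatic toxicity, or >2-week cycle delay. MTD was the highest dose with DLT rate <0.30 in ≥9 evaluable patients. Dosing was IV every 3 weeks (0.2–3.7 mg/kg) or every 2 weeks (2.1, 2.8, 3.2 mg/kg).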
# CYP3A4 = CYP3A4 (Homo sapiens, UniProt P08684); assay: Drug-drug interaction substudy with multiple-dose fluconazole; assay type: in vivo; settings: PF-06647020 co-administered with multiple-dose fluconazole, 11 patients
# Procedure, shortened: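 Single-dose test ADC was given alone in cycle 1 (reference) and co-administered with multiple-dose fluconazole in cycle 2 (test). Unconjugated payload exposure was measured as dose-normalized AUCinf and Cmax from noncompartmental analysis. Results were expressed as ratios of adjusted geometric means with 90% confidence intervals.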
# [2] = Immunogenicity: anti-drug antibodies and neutralizing antibodies; assay type: in vivo, human
# Procedure, shortened: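 Anti-drug antibodies were measured by a validated electrochemiluminescent assay. Samples were taken on days 1 and 15 of cycle 1, day 1 of each later cycle, and at end of treatment. ADA-positive samples were tested for neutralizing antibodies by a validated competitive ligand-binding electrochemiluminescent method.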
# [3] = system: patient-derived xenograft models; settings: cited from earlier work
# [4] = Clinical pharmacokinetics; assay type: in vivo, human; settings: for systemic exposure (AUCtau, Cmax) versus dose: 0.2 to 3.7 mg/kg every 3 weeks dose levels of PF-06647020; for Cmax: ADC, Cycle 1 single dose, geometric mean (geometric % CV)
# CYP3A4, sequence (P08684 whole entry): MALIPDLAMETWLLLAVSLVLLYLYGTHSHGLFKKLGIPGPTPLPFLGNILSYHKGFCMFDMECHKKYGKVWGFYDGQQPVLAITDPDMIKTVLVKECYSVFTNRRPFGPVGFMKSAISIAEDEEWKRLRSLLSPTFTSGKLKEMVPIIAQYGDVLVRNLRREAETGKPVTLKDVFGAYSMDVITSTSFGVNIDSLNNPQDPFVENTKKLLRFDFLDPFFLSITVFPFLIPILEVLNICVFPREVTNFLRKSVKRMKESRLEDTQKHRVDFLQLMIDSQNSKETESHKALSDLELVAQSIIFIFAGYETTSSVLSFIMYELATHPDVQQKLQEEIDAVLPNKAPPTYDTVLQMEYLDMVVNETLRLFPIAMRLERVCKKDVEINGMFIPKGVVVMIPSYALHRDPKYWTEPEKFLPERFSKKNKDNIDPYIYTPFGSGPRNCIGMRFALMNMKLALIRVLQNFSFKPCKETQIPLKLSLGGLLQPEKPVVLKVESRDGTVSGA
molecule,measurement,setting,value
B1,DLT observed,"[1]; 2.8 mg/kg every 2 weeks, n = 10",grade 3 neutropenic infection in 1 patient
same,DLT observed,"[1]; 3.2 mg/kg every 2 weeks, n = 12",grade 3 abdominal pain in 2 patients
same,DLTs reported,"[1]; 3.7 mg/kg every 3 weeks (highest dose), n = 6, two DLTs",grade 3 headache and fatigue; also recorded: grade 3 headache and grade 3 fatigue
same,DLT rate,"[1]; 3.7 mg/kg every 3 weeks, n = 6",33%
same,MTD,"[1]; every 2 weeks regimen, dose levels 2.1-3.2 mg/kg",not reached
same,MTD (estimated as protocol specified),[1]; every 3 weeks,2.8 mg/kg
same,RP2D (recommended phase II dose),[1]; every 3 weeks,2.8 mg/kg
same,impact of fluconazole co-administration on overall exposure,CYP3A4,did not have a notable impact
same,patients with ADA at baseline (not boosted by treatment),[2]; every 2 weeks cohorts,4%
same,patients with treatment-induced ADA and NAb,"[2]; every 2 weeks, 25 evaluable patients",4%
same,infusion-related reaction in ADA-positive patient,"[2]; every 2 weeks, one patient, day 1 cycle 4, resolved same day",grade 2 IRR
same,patients positive for treatment-induced ADA,"[2]; every 3 weeks, 108 evaluable patients",10.2%
same,antitumor activity compared with standard chemotherapy,[3]; patient-derived xenograft models,greater antitumor activity than standard chemotherapy
same,antitumor effect in patient-derived xenograft models,[3]; preclinical,sustained tumor regression
same,effect on tumor-initiating cells (TICs),[3]; serial transplantation experiments,reduced the frequency of TICs
same,AUC ratio between ADC and total antibody,[4]; 2.8 mg/kg every 3 weeks,approximately 0.9
same,"systemic exposure (AUCtau, Cmax) versus dose",[4],generally increased in a dose-related manner
same,"systemic exposure (AUCtau, Cmax) versus dose",[4]; listed as ADC,generally increased in a dose-proportional manner
same,Cmax,[4]; 2.8 mg/kg Q2W IV,99.7 µg/mL
same,Cmax,[4]; 2.8 mg/kg Q3W IV,79.8 µg/mL
